T_cruzi_HTS = intracellular Trypanosoma cruzi inhibition. AID 651903. activity score (inhibition), % at 5.01 µM. hit rate 4.9% among 22,000. intracellular Trypanosoma cruzi in host cells, plate reader; in the data active = activity score above about 55%;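 note: parasites and compound incubated about four days before reading; 0% = median of neutral control wells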
INS-1E_rescue = INS-1E beta cell protection from cytokine death. protection from cytokine-induced ATP loss, % at 10 µM. INS-1E cytokine-induced death, ATP luminescence, 48 h; normalised: neutral wells 0, positive control 100. hit rate 0.1% among 20,000;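 active = mean replicate protection from cytokine-induced ATP loss at least 50% and at least 75% of replicates each reaching 50%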
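Assay system: INS-1E rat cells / Quantity: 8000 cells per well / Medium: RPMI without phenol red, 5% FBS / Probe or stimulus: three-cytokine cocktail (IFN-γ, TNF-α, IL-1β) / Dosing: one compound concentration, pin transfer / Timing: 48 h co-treatment, 10 min post-lysis read / Technique: CellTiter-Glo luminescence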
A1_apoptosis_2 = A1 inhibition read as caspase activation; AID 2465; 24,000 tested, under 10 active; caspase activation, % (no concentration beside the values); MEF A1-2A-BIM cells, caspase-Glo luminescence, 3 h; percent of clofoctol response, DMSO zero; in the data active = caspase activation above about 5.9%
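System: mouse embryonic fibroblasts co-expressing A1 and BIM (A1-2A-BIM), primed for A1 dependence; amount: 2500 cells/well; doses: 50 nL pinned compound; schedule: cells settled overnight, compound exposure 3 h at 37 °C, 5% CO2; detection: Caspase-Glo 3/7 luminescence, 1 h at room temperature; read-out: Caspase-3/7 activation, seen as rise in luminescence signal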
* hit, by the source's call; nt = not tested or not shown. The entries come from a sample that favours hits as a whole.

SMILES T_cruzi_HTS INS-1E_rescue A1_apoptosis_2
C[C@@H]1CN([C@@H](C)CO)C(=O)c2cc(NC(=O)CCC(F)(F)F)ccc2O[C@@H](C)CCCCO[C@H]1CN(C)Cc1ccc(Cl)c(Cl)c1 nt nt 0
C[C@@H]1CN([C@H](C)CO)C(=O)Cc2cc(NS(=O)(=O)c3ccc(Cl)cc3)ccc2O[C@H]1CN(C)Cc1ccccc1 73* -2 nt
COc1ccc(NC(=O)Nc2ccc3c(c2)C(=O)N([C@H](C)CO)C[C@@H](C)[C@H](CN(C)C(=O)C2CCCCC2)OCCCC[C@@H](C)O3)cc1 nt nt 1
O=C(NO)c1ccc(C(=O)N/N=C/c2nccs2)cc1 -10 -4 0
C[C@H](CO)N1C[C@H](C)[C@H](CN(C)CC2CCCCC2)Oc2ccc(NS(=O)(=O)c3ccc(F)cc3)cc2CC1=O 16 -10 nt
C[C@@H]1CN([C@@H](C)CO)C(=O)c2cc(NC(=O)Nc3ccc(C(F)(F)F)cc3)ccc2O[C@@H](C)CCCCO[C@@H]1CN(C)S(=O)(=O)c1cccs1 nt nt -1
C[C@@H]1CN([C@H](C)CO)C(=O)Cc2cc(N(C)C)ccc2O[C@H]1CN(C)Cc1ccc(C(F)(F)F)cc1 64* 20 0
C[C@H]1CN([C@@H](C)CO)C(=O)Cc2cc(NC(=O)Nc3ccccc3)ccc2O[C@H]1CN(C)Cc1ccc(Cl)c(Cl)c1 -15 -56 2
C[C@H](CO)N1C[C@H](C)[C@H](CN(C)Cc2ccncc2)OCCCC[C@H](C)Oc2ccc(NC(=O)Nc3ccccc3)cc2C1=O nt nt 1
C[C@H](CO)N1C[C@H](C)[C@H](CN(C)S(=O)(=O)c2ccccc2)Oc2ccc(NS(=O)(=O)c3ccc(Cl)cc3)cc2C1=O 38 nt -2
COc1ccc(S(=O)(=O)N(C)C[C@H]2OCCCC[C@H](C)Oc3ccc(NC(=O)Cc4ccccc4)cc3C(=O)N([C@@H](C)CO)C[C@H]2C)cc1 nt nt -1
C[C@@H]1CN([C@@H](C)CO)C(=O)c2cccc(NC(=O)Nc3ccccc3)c2O[C@H]1CN(C)S(=O)(=O)c1cccs1 -11 15 -1
C[C@@H]1CN([C@H](C)CO)C(=O)c2cccc(NC(=O)Nc3ccc4c(c3)OCO4)c2O[C@@H]1CN(C)Cc1ccc(C(=O)Nc2ccccc2N)cc1 68* 11 nt
C[C@@H]1CN([C@@H](C)CO)C(=O)CCCn2cc(nn2)CO[C@@H]1CN(C)C(=O)Nc1ccc2c(c1)OCCO2 -5 nt -1
O=C(CCCCC(=O)N/N=C/c1ccc(-c2cccc(Cl)c2)o1)NO 19 149* nt
C[C@H](CO)N1C[C@H](C)[C@H](CN(C)S(=O)(=O)c2ccc(F)cc2)OCCCC[C@H](C)Oc2ccc(NC(=O)Nc3ccc4c(c3)OCO4)cc2C1=O nt nt 1
COc1ccc(CN(C)C[C@@H]2Oc3ccc(NC(=O)Nc4ccc(C(F)(F)F)cc4)cc3CC(=O)N([C@H](C)CO)C[C@H]2C)cc1 -8 -8 0
C[C@@H]1CN([C@@H](C)CO)C(=O)Cc2cc(N(C)C)ccc2O[C@@H]1CN(C)Cc1ccc(C(F)(F)F)cc1 -18 -5 1
C[C@H](CO)N1C[C@H](C)[C@H](CN(C)Cc2ccc(C(F)(F)F)cc2)Oc2ccc(NS(=O)(=O)c3ccccc3)cc2C1=O 66* -19 nt
C[C@H](CO)N1C[C@H](C)[C@H](CN(C)C(=O)Nc2ccc(C(F)(F)F)cc2)Oc2c(NC(=O)C3CCCCC3)cccc2C1=O 10 -1 0
C[C@H](CO)N1C[C@H](C)[C@H](CN(C)C(=O)Nc2cccc3ccccc23)Oc2ccc(NC(=O)Nc3ccc(F)cc3)cc2C1=O -7 -10 0
C[C@@H]1CN([C@@H](C)CO)C(=O)c2cccc(NC(=O)Nc3ccc(F)cc3)c2O[C@@H]1CN(C)Cc1ccc(-c2ccccc2)cc1 69* -67 0
Cc1ccc(S(=O)(=O)N(C)C[C@@H]2Oc3c(NC(=O)Nc4cccc5ccccc45)cccc3C(=O)N([C@@H](C)CO)C[C@H]2C)cc1 0 62* 0
C[C@@H]1CN([C@@H](C)CO)C(=O)c2cccc(NC(=O)Nc3ccc(C(F)(F)F)cc3)c2O[C@H]1CN(C)C(=O)Nc1cccc2ccccc12 38 -30 2
C[C@H](CO)N1C[C@H](C)[C@@H](CN(C)Cc2ccccc2)Oc2c(NC(=O)c3ccc(-c4nccs4)cc3)cccc2C1=O 53 -9 nt
O=C(N/N=C/c1cc(Cl)cc(Cl)c1O)c1ccccn1 71* -63 -3
